Published values gathered from unrelated publications.
Protocols differ between the studies behind these lines.
Target: Inhibitor of nuclear factor kappa-B kinase subunit beta (IKBKB, Homo sapiens, UniProt O14920)
Method: competition with immobilised ligand
Sequence (O14920 1-756, as in one of the studies): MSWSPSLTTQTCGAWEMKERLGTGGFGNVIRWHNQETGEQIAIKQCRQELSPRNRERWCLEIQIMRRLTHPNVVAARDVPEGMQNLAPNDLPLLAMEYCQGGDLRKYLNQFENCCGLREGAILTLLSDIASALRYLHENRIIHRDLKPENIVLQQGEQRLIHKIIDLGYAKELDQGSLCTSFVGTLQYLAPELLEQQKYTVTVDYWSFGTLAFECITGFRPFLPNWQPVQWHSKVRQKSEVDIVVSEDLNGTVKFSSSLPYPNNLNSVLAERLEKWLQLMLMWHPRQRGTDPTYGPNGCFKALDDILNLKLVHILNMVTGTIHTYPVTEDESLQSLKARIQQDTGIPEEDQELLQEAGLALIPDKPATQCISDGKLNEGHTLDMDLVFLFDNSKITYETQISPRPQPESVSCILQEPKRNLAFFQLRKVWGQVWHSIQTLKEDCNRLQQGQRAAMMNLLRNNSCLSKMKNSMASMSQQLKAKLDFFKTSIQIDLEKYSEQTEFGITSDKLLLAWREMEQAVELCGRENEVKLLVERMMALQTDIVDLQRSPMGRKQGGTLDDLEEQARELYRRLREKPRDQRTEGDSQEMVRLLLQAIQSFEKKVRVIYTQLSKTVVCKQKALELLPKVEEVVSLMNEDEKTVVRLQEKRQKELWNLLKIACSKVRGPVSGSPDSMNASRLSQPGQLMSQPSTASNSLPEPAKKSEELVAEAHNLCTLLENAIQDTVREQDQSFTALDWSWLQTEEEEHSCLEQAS

The remaining binding of `Nc1ncc2c(n1)-c1c([nH]c3ccc(C#CC4CC4)cc13)CCCC2` is reported as 100% (binding; 1 µM).
`COc1cnc(Nc2cccc(S(N)(=O)=O)c2)nc1N1CCN(c2ccccc2)C(=O)C1` gave a remaining binding of 93% (binding; 1 µM).
The remaining binding of `O=C(Nc1c[nH]nc1C(=O)NC1CCNCC1)c1cc(F)cc(F)c1` is reported as 100% (binding; 1 µM).
For `CN1CCN(c2cnc3c(C4CCN(C(=O)c5ccc(OC(F)(F)F)cc5N)CC4)ncnc3c2)CC1`, the remaining binding was 100% (cell-free assay; 1 µM).
`O=C(c1ccc(Nc2nccc(-c3cc4ccccc4s3)n2)cc1)N1CCC(N2CCCC2)CC1` has a remaining binding of 0.1% (binding; 1 µM).
With `C[C@H]1CCN(c2nccc(-c3cnn4ncccc34)n2)C1` the remaining binding was 64% (binding; 1 µM).
With `N#Cc1ccccc1CSc1nnc2c(n1)[nH]c1ccccc12` the remaining binding was 100% (binding; 10 µM).
`O=C(NCCCN1CCOCC1)c1ccc(Nc2ncc(Cl)c(-c3ccc(Cl)s3)n2)cc1` has a remaining binding of 23% (binding; 1 µM).
`CCCCN(CCCC)C(=O)CN1C[C@H](c2cc(OC)c3c(c2)OCO3)[C@@H](C(=O)O)[C@@H]1CC(C)(C)CCC` has a remaining binding of 81.5% (cell-free assay; 1 µM).
`N[C@@H]1CCN(c2nccc(-c3cnn4ncccc34)n2)C1` gave a remaining binding of 100% (binding; 1 µM).
The remaining binding of `C[C@@H]1CN(c2ccc3ncc(-c4ccc5[nH]nc(C6CC6)c5c4)n3n2)C[C@H](C)O1` is reported as 89% (binding; 0.5 µM).
For `CN(CCCC(F)(F)F)c1nccc(-c2cnn3ncccc23)n1`, the remaining binding was 100% (binding; 1 µM).
The remaining binding of `CCCOc1ccc([C@@H]2[C@@H](C(=O)O)[C@H](c3ccc4c(c3)OCO4)CN2CC(=O)Nc2c(CC)cccc2CC)cc1` is reported as 94% (cell-free assay; 1 µM).
`CN(C)c1nccc(-c2cnn3ncccc23)n1` has a remaining binding of 84% (binding; 1 µM).
The remaining binding of `CNC(=O)[C@@H]1CC[C@@H](n2c(-c3ccc4cnccc4c3)nc3ccc(C(=O)NCc4cccc(C(N)=O)c4)cc32)C1` is reported as 100% (binding; 1 µM).
For `CCOC(=O)c1cc2cc(-c3cc(C(=O)NCc4ccc(C(=O)O)cc4)nn3C)ccc2[nH]1`, the remaining binding was 100% (cell-free assay; 0.1 µM).
With `COc1ccnn2ncc(-c3ccnc(N(C)C)n3)c12` the remaining binding was 98% (binding; 1 µM).
The remaining binding of `CS(=O)(=O)c1cc(C2(NC(=O)c3cncc4c3cnn4-c3ccc(F)cc3)CC2)ccn1` is reported as 100% (cell-free assay; 1 µM).
`C=CC(=O)N1CCC(C(=O)NCC(=O)N2CCN(c3nc(-c4cnc(N)nc4C(F)F)nc(N4CCOCC4)n3)CC2)CC1` gave a remaining binding of 73% (binding; 1 µM).
`CC1CCCN1c1nccc(-c2cnn3ncccc23)n1` (centres unmarked) gave a remaining binding of 100% (binding; 1 µM).
With `CCN1CCN(Cc2ccc(C(=O)Nc3ccc(C)c(Oc4ccc5c(c4)CC(=O)N5)c3)cc2C(F)(F)F)CC1` the remaining binding was 100% (binding; 1 µM).
`CN(C)c1nccc(-c2cnc3ncccn23)n1` has a remaining binding of 67% (binding; 1 µM).
For `C[C@@]1(Cc2ccc(C#N)cc2)C(=O)N(c2cc(Cl)cc(Cl)c2)c2ncc(C(=O)NC3(c4nc(C5CCC5)no4)CC3)n21`, the remaining binding was 100% (cell-free assay; 1 µM).
`O=C(c1ccc(Nc2ncc(Cl)c(-c3ccc(Cl)s3)n2)cc1)N1CCC(N2CCCC2)CC1` has a remaining binding of 0.6% (binding; 1 µM).
The remaining binding of `CC(=O)N1CCC(c2ccc(C(=O)NC3=NCCN3)cc2C(F)(F)F)CC1` is reported as 85% (cell-free assay; 1 µM).
`COc1ncc2cc3ccccc3nc2c1C#N` has a remaining binding of 96% (cell-free assay; 5 µM).
